# Assay results: PubChem BioAssay AID463141 (The Scripps Research Institute Molecular Screening Center, 2010)
# Values joined by “and” are separate entries in the source; they are usually repeats but may differ in a detail not shown here. Equal entries are not always repeated. In all, about 330,000 compounds went through this assay and about 350 (0.11%) were called active. The list comes from a sample in which actives are over-represented; it also holds similar structures and randomly drawn compounds. Values without a mark were called inactive.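 Rule for the calls: active = activation above the mean of all tested compounds plus 3 SD (cut at about 21% in these data); inactive = the rest.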
# Biological target: Caspase-3 (Homo sapiens) (UniProt P42574)
# Assay: activators of human procaspase-3 D3A mutant, primary screen, biochemical, absorbance, PC-3 D3A mutant, single concentration (AID 463141);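 note: 0% = DMSO alone and 100% = DMSO wells spiked with extra 5 µM PC-3 D3A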
# Conditions: recombinant procaspase-3 D3A, Ac-DEVD-pNA absorbance 405 nm; at 8.5 µM; stronger effect = higher value
# Procedure, shortened: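 Compound: 8.5 µM single point, 0.8% DMSO / Material: Autoprocessing-dead procaspase-3 D3A mutant enzyme / Timing: 1 h preincubation plus 2 h reaction at 25 °C / Medium: Zinc-free HEPES/NaCl buffer with 0.01% Triton X-100 at pH 7.4 / Technique: 405 nm absorbance of p-nitroaniline, reads at 0 and 120 min / Repeats: one well per compound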
# Sequence of Caspase-3 (Homo sapiens) (P42574 whole entry D9A/D28A/D175A): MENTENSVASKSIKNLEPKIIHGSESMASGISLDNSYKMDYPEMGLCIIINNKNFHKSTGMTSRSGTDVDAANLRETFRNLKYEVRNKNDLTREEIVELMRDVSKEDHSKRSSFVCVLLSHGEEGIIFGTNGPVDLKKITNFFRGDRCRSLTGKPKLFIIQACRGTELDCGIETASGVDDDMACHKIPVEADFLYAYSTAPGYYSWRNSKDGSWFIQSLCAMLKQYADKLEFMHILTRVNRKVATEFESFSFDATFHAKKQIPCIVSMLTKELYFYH
row,SMILES,activation
1,CCC(C)[C@H](NC(=O)N1CCn2c1nc1ccccc12)C(=O)NCc1ccc(OC)cc1 (stereo partly specified),9.75%
2,Cc1ccc(-c2nc(SCC(=O)Nc3ccccc3OC(F)F)c3c(C)c(C(=O)O)sc3n2)cc1,-2.33%
3,CCOc1ccc2c(c1)cc(CN(C(=O)CC)C1CCCCC1)c1nnnn12,0.4%
4,C=CCNC(=O)C1CC2c3ccccc3C1c1ccccc12 (stereo unspecified),5.82%
5,N#CC1(NC(=O)COC(=O)CSc2ccc(F)cc2)CCCCC1,-6.99%
6,CCOC(=O)CCC(=O)OCC(=O)NC(C)C1CC2CCC1C2 (stereo unspecified),2.01%
7,Cc1cc(-c2nc(C)c(-c3nnc(SCC(=O)Nc4ccccc4)n3C)s2)no1,-5.75%
8,COc1cccc(NC(=S)C(C#N)=C2N(C)c3ccccc3N2C)c1,0.38%
9,CC(=O)c1ccc(N=C2SCCCN2C(=O)C2CCCCC2)cc1,8.2%
10,c1ccc2cc(CCCc3cc4ccccc4cn3)ncc2c1,-5.39%
11,CN(C)C(=O)N=NC(=O)N(C)C,-12.2%
12,CN1CCCN(C(=O)C2CCCCC2)CC1,5.38%
13,O=C(NCc1cccnc1)Nc1cccc(NC(=O)NCc2cccnc2)c1F,2.89%
14,CCOc1ccc(S(=O)(=O)NCCSc2ccccc2)cc1,-4.36%
15,COc1cc(NC(=O)c2ccc(-c3csc(C)n3)cc2)c(OC)cc1Cl,3.93%
16,CC(=O)Oc1ccccc1C1=NN(C(C)=O)C(c2ccccc2)C1 (stereo unspecified),1.13%
17,CCN1CCN(C(=O)C2(NC(=O)Nc3cccc(F)c3)CCCCC2)CC1,-1.86%
18,FC(F)(F)c1cccc(-c2nc(COc3ccc(Cl)cc3Cl)no2)c1,-1.22%
19,CCOc1ccccc1NC(=O)C1CCCN(S(=O)(=O)c2ccccc2)C1 (stereo unspecified),2.37%
20,C=CCSc1ccc(S(=O)(=O)N2CCN(C)CC2)cn1,6.46%
21,N#Cc1ccc(C2N=C(c3ccccc3)NO2)cc1 (stereo unspecified),-2.62%
22,COc1ccc(CN2CCN(C(=O)CCC(=O)Nc3nnc(C(C)C)s3)CC2)cc1F,-6.44%
23,O=C(CN1CCC(O)(c2cccc(C(F)(F)F)c2)CC1)NCCc1ccccc1,2.72%
24,CCCN(C(=O)c1nc2nccc(C)n2n1)c1c(N)n(Cc2ccccc2)c(=O)[nH]c1=O,1.38%

row,SMILES,activation
1,CCOC(=O)CNC(=O)CSc1ccc2nnc(-c3cccnc3)n2n1,0.59%
2,COC(=O)Cc1cnc(NC(=O)CSc2nc(C(C)C)cc(=O)[nH]2)s1,5.45%
3,COc1ccc(OC)c(/C=N/NC(=O)c2ccc[n+](CC(=O)c3ccccc3)c2)c1,-2.7%
4,COc1ccc2sc(-c3ccc(S(C)(=O)=O)cc3)c(C#Cc3cncn3C)c2c1,-7.99%
5,CC1(C)Cc2c(C#N)c(SCc3nc4ccccc4[nH]3)nc(N3CCOCC3)c2CO1,30.9% (active)
6,Cc1cccc(N=Nc2c(O)[nH]c3ccc(F)cc23)c1,12.6%
7,O=C(COC(=O)c1cccc(Cl)c1)NC(=O)NCc1ccccc1,7.09%
8,Cc1ccccc1CSCCNC(=O)c1ccc(N(C)S(=O)(=O)c2ccccc2)cc1,-1.26%
9,Cc1cccc(C2C3=C(CCCC3=O)N=C3c4ccccc4C(=O)C32)c1 (stereo unspecified),-13.4%
10,COc1ccc(-c2onc3ccc(C(C)=O)cc23)cc1,103% (active)
11,CN1CC(=O)N=C1N,6.53% and -3.63%
12,Cn1cnc([N+](=O)[O-])c1Sc1n[nH]c(N)n1,6.6%
13,CN(CC(=O)NC1CCN(Cc2ccccc2)CC1)S(=O)(=O)c1ccc(Cl)s1,5.81%
14,COC(=O)C(C(=O)Nc1cccc(Cl)c1C)C1CCCC1 (stereo unspecified),1.15%
15,C=CCNc1nc(Nc2ccc(Cl)cc2)nc(OC)n1,3.18%
16,Fc1ccc(N2N=C(c3cccs3)CC2c2ccco2)c(F)c1 (stereo unspecified),40% (active)
17,CC(=O)Nc1ccc(NC(=O)C(C)OC(=O)c2ccccc2C(=O)c2ccc(Cl)c([N+](=O)[O-])c2)cc1 (stereo unspecified),-0.74%
18,NC(=O)c1ccccc1N=Cc1ccc2ccccc2c1,9.74%
19,NC(=O)C1CC=CCC1C(=O)OCC(Cl)=C(Cl)Cl (stereo unspecified),-0.01%
20,COc1ccccc1/C=C/C=N/n1c(-c2ccc(Cl)cc2Cl)n[nH]c1=S,-14.5%
21,ONC(=Nc1ccc(Cl)cc1)c1ccccc1Cl,4.43%
22,CCc1ccc2oc(-c3ccc(N)cc3)nc2c1,5.03%
23,COc1ccccc1N=C(C)C1=C(O)COC1=O,-3.88%
24,COc1ccc(/C=N/Nc2nc3ccccc3c(=O)[nH]2)cc1,30.4% (active)

row,SMILES,activation
1,O=C(NCC(=O)N(c1ccccc1)C(C(=O)NCC1CCCO1)c1ccccc1)c1cccs1 (stereo unspecified),-3.61%
2,O=C(NCCS(=O)(=O)c1ccc(Br)cc1)c1ccccc1Cl,3.23%
3,COc1ccc(CN2CCC(c3nc4ccc(Cl)cc4[nH]3)CC2)cc1,-3.22%
4,COc1ccccc1NS(=O)(=O)c1ccc(C(=O)N2CCN(c3ccccc3O)CC2)cc1,21.8% (active)
5,COc1ccccc1N=Cc1c(O)c2ccccc2oc1=O,26.5% (active)
6,O=C(CCNc1n[nH]c(=O)[nH]c1=O)N/N=C\c1ccc(Br)cc1,-3.48%
7,O=[N+]([O-])c1ccc(C=Nc2ccc(Cl)cc2Cl)s1,6.25%
8,O=C(NCc1ccccc1)[C@@H]1CSC2c3ccccc3C(=O)N21 (stereo partly specified),5.1%
9,O=C(Nc1cccc2ccccc12)c1onc2c1CCCC2,2.73%
10,N#Cc1c(NCCO)ccc([N+](=O)[O-])c1NCCO,3.1%
11,O=C(NCc1ccccn1)Nc1ccc(Cl)cc1,-0.71%
12,CCC(C)(C)NC(=O)c1cc([N+](=O)[O-])ccc1N1CCCCC1,-7.67%
13,O=C(Cn1nc(C(=O)O)c2ccccc2c1=O)Nc1ccc(F)cc1,2.68%
14,COc1ccc(C2CC(c3cccs3)=NN2c2ccccc2)cc1 (stereo unspecified),-24.6%
15,COc1ccc(NC(=S)N2N=CCC2c2ccccc2)cc1 (stereo unspecified),11.4%
16,COc1ccccc1N1CCN(C(=O)c2cn(-c3ccccc3)nc2-c2cccnc2)CC1,-2.98%
17,Cc1ccc(N(C(=O)C(F)(F)F)C(C(=O)NC2CCCCC2)c2ccncc2)cc1C (stereo unspecified),-2.69%
18,CCC(C)(C)NC(=O)C(c1ccccn1)N(C(=O)c1csnn1)c1ccccc1 (stereo unspecified),2.32%
19,c1cnc(N2CCN(c3ccc4ccccc4n3)CC2)nc1,2.75%
20,Oc1ccccc1C1=NN(c2ccccc2)C(c2ccccc2)C1 (stereo unspecified),32.8% (active)
21,COc1ccc(NS(=O)(=O)c2ccc(C)c(C(=O)N(C)Cc3ccc(OC)cc3OC)c2)cc1,10.5%
22,CCCOn1c(-n2nc(C)cc2C)nc2ccccc2c1=O,7.25%
23,O=C(COC(=O)C1CC2CCCC(C1)C2=O)NC(=O)c1ccccc1 (stereo unspecified),-4.78%
24,CCOC(=O)C1=CN(Cc2ccc(Br)cc2)S(=O)(=O)NC1C (stereo unspecified),-3.39%

row,SMILES,activation
1,Cn1cc(CCC(=O)NCc2ccc3c(c2)OCO3)c2ccccc21,11.3%
2,COc1ccc(CCNC(=O)COC(=O)C2CC2C)cc1 (stereo unspecified),9.52%
3,CC1CCCN(S(=O)(=O)c2ccc(N(C(=O)c3cnccn3)C(C(=O)NC3CCCCC3)c3cccs3)cc2)C1 (stereo unspecified),3.94%
4,CCOc1ccc2nc(NCCNC(=O)C(C)(C)C)c(C)cc2c1,-11.1%
5,CCCCNc1nc2ccccc2nc1NS(=O)(=O)c1cccs1,10.7%
6,COc1ccc(/C=N/Nc2nc(-c3ccc(C)cc3)c(C#N)c(=O)[nH]2)cc1,8.75%
7,COc1ccccc1N1CCN(C(=O)c2ccc(S(=O)(=O)N3CCCCC3)cc2)CC1,-4.47%
8,CN(C)c1ccc2c(=O)[nH][nH]c(=O)c2c1,10.1%
9,Oc1ccc(-c2onc3ccc(Cl)cc23)cc1,-12.8%
10,CCCc1nc2c(C)cc(-c3nc4ccccc4n3C)cc2n1Cc1ccc(-c2ccccc2C(=O)O)cc1,5.04%
11,CC(=O)c1ccc(NC(=O)C(C)N(C)CC(=O)Nc2ccccc2Cl)cc1 (stereo unspecified),-3.65%
12,Cc1ccc(C)c(NC(=O)COC(=O)c2nn(C)c(=O)c3ccccc23)c1,14.6%
13,COC(=O)Cc1cc(=O)oc2c(C)c(O)ccc12,22.9% (active)
14,CCN(CC)S(=O)(=O)c1ccc(Cl)c(C(=O)NC(C)C(c2cccs2)N2CCCC2)c1 (stereo unspecified),0.02%
15,COc1ccc(S(=O)(=O)Nc2ccccc2C(=O)N2CCCC2)cc1C,9.9%
16,O=P(c1cccs1)(c1cccs1)c1cccs1,-8.39%
17,O=C(CCNS(=O)(=O)c1ccccc1C(F)(F)F)Nc1ccncc1,1.72%
18,COCc1c(C(=O)N/N=C\c2cccnc2)nnn1-c1nonc1N,0.8%
19,COc1ccc(CN2[C@@H](CC(=O)O)c3cc(F)ccc3S2(=O)=O)cc1,3.51%
20,O=S(=O)(N/N=C\c1cccn1-c1ccccc1)c1ccc2ccccc2c1,0.8%
21,Cc1ccc(C(=O)CN2C(=O)NC3(CCc4ccccc43)C2=O)c(C)c1 (stereo unspecified),6%
22,Cc1ccc(S(=O)(=O)NNC(=S)NC(C)(C)C)cc1,9.08%
23,COc1ccc(CCNC(=O)COC(=O)c2ccc[nH]c2=O)cc1,23.9% (active)
24,CC(OC(=O)c1ccc2noc(-c3ccccc3)c2c1)C(N)=O (stereo unspecified),-2.76%
